Results pooled from the literature.
Compare with care: the assays were run in different laboratories.
RPS6KA4 C-terminal kinase domain: Ribosomal protein S6 kinase alpha-4, C-terminal kinase domain (RPS6KA4, Homo sapiens, UniProt O75676)
RPS6KA4 N-terminal kinase domain: Ribosomal protein S6 kinase alpha-4, N-terminal kinase domain (RPS6KA4, Homo sapiens, UniProt O75676)
RPS6KA4: Ribosomal protein S6 kinase alpha-4 (RPS6KA4, Homo sapiens, UniProt O75676)

SMILES	target	assay	setting	endpoint	result
O=C(Nc1cccnn1)N1CC(C/C=C/c2cncc(Oc3ccc(C(F)(F)F)cn3)n2)C1	RPS6KA4 C-terminal kinase domain	cell-free assay, competition with immobilised ligand	1 µM	remaining binding	92%
CN(c1nccc(-c2cnn3ncccc23)n1)C1CC1	RPS6KA4 N-terminal kinase domain	binding, competition with immobilised ligand	1 µM	remaining binding	100%
Clc1ccc(Nc2nnc(Cc3ccncc3)c3ccccc23)cc1	RPS6KA4	cell-free assay	0.5 µM	remaining signal	98%
CN(C)c1nccc(-c2cnn3ncccc23)n1	RPS6KA4 C-terminal kinase domain	binding, competition with immobilised ligand	1 µM	remaining binding	84%
CNC(=O)c1cc(Oc2ccc(NC(=O)Nc3ccc(Cl)c(C(F)(F)F)c3)cc2)ccn1	RPS6KA4	cell-free assay	0.5 µM	remaining signal	97.7%
Cc1cnc(NC2CCOCC2)nc1-n1cnc(C(=O)NC(CN)c2cc(F)cc(Cl)c2)c1 (stereo not drawn)	RPS6KA4	enzyme activity, inhibitor, radiometric	1 µM	remaining activity	80%
CCOc1cc(-c2nncn2C)ccc1Nc1ncc2cc(C)nc(NCC(C)(C)C)c2n1	RPS6KA4	enzyme activity, inhibitor, FRET	1 µM	inhibition	< 15%
COc1cc2ncnc(Nc3ccc(Oc4ccccc4)c(C)c3C)c2cc1OC	RPS6KA4	enzyme activity, inhibitor	1 µM	inhibition	-5%
Cc1cc(-n2nc(Cc3cc(F)cc(C(F)(F)F)c3)nc2C)ccc1C(N)=O	RPS6KA4 N-terminal kinase domain	cell-free assay, competition with immobilised ligand	1 µM	remaining binding	95%
COc1cc(Cl)c(C(=O)N[C@@H](CN[C@H]2CC[C@@H](N)CC2)Cc2ccc(C#N)cc2)cc1-c1ccc(CN[C@H](C)c2ccc(C)cc2)o1	RPS6KA4	enzyme activity, inhibitor	1 µM	remaining activity	77%
O=C(N[C@H]1CCCCC/C=C\C2C[C@@]2(C(=O)O)NC(=O)[C@@H]2C[C@@H](Oc3ccncc3)CN2C1=O)OC1CCCC1 (stereo partly drawn)	RPS6KA4 N-terminal kinase domain	binding, competition with immobilised ligand	1 µM	remaining binding	100%
CN1CC(Oc2cnc(C#N)cc2-c2ccn3nc(NC(=O)C4CC4)cc3c2)C1	RPS6KA4	enzyme activity, inhibitor	1 µM	inhibition	-1%
N[C@H]1CCN(c2nccc(-c3cnn4ncccc34)n2)C1	RPS6KA4 N-terminal kinase domain	binding, competition with immobilised ligand	1 µM	remaining binding	91%
CNc1cccc2cc(C(=O)Nc3ccc(C(=O)O)cc3)c(=O)[nH]c12	RPS6KA4	enzyme activity, inhibitor	10 µM	inhibition	8.2%
CC(=O)C1=C(C)N(c2cccc(C(F)(F)F)c2)C(=O)N[C@@H]1c1ccc(C#N)nc1	RPS6KA4 C-terminal kinase domain	cell-free assay, competition with immobilised ligand	1 µM	remaining binding	78.8%
CCN(CC)CCNC(=O)c1c(C)[nH]c(/C=C2\C(=O)Nc3ccc(F)cc32)c1C	RPS6KA4	cell-free assay	0.5 µM	remaining signal	50.8%
CCS(=O)(=O)c1cc2cc(C[C@](O)(CC(C)(C)c3ccc(F)cc3C(N)=O)C(F)(F)F)[nH]c2cn1	RPS6KA4 N-terminal kinase domain	cell-free assay, competition with immobilised ligand	1 µM	remaining binding	98%
Cc1sc(C(=O)NC2COC2)cc1-n1cc(NC(=O)Nc2c(F)cccc2Cl)cn1	RPS6KA4	enzyme activity, inhibitor	10 µM	remaining activity	105%
c1ccc(CNc2nc(N3CCOc4ccccc43)nc3c2CCCC3)cc1	RPS6KA4 N-terminal kinase domain	target engagement in cells, inhibitor, chemoproteomics	20 mM	inhibition	2.6%
Cn1cncc1C1=CN(c2ncnc3[nH]cnc23)CCS1	RPS6KA4	enzyme activity, inhibitor, radiometric	50 nM	inhibition	13.3%
COc1cc(-c2cn(C3CCc4ccccc4N(CC(F)(F)F)C3=O)nn2)ccc1-n1ccc(C)n1 (stereo not drawn)	RPS6KA4 N-terminal kinase domain	cell-free assay, competition with immobilised ligand	1 µM	remaining binding	78%
